Our source for the Ratio IC50 and IC50 values is ChEMBL document CHEMBL1212913, “Quinazolin-4-one derivatives: A novel class of noncompetitive NR2C/D subunit-selective N-methyl-D-aspartate receptor antagonists” (J Med Chem, 2010).

Each structure is given as a SMILES string.

For experiment [1], the species on record is Rattus norvegicus. The experiment in a line: Selectivity ratio of IC50 for rat recombinant NR1-NR2A receptor to IC50 for rat recombinant NR1-NR2D receptor. In a few lines:
(§1)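 Ratio of fitted IC50 values, either NR2A/NR2D or GluR1/NR2D, from two-electrode voltage-clamp Hill fits in oocytes. Where noted, calculated from IC50 values rounded to the nearest μM.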

In experiment [2] the target is Glutamate NMDA receptor; Grin1/Grin2b (Rattus norvegicus, UniProt P35439+Q00960). The experiment in a line: Antagonist activity at rat recombinant NR1-NR2B receptor expressed in Xenopus oocytes at holding potential of -40mV by two-electrode voltage-clamp electrophysiology. The note with it: read-out: IC50. Type of experiment: functional, cell-based, Oocyte. In a few lines:
(§2)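 Oocytes expressing rat NR1-1a with NR2A, NR2B, NR2C or NR2D, clamped at −40 mV in Ba2+/HEPES recording solution pH 7.4, 23°C. Current evoked by 100 μM glutamate plus 30 μM glycine. Final DMSO 0.05-0.5%, 5-7 inhibitor concentrations, ≥4 oocytes each. IC50 from Hill fit of normalized mean composite data. […] Some NR2A oocytes given BAPTA-AM or K-BAPTA.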

In another experiment the target is Glutamate receptor 1 (Rattus norvegicus, UniProt P19490). The experiment in a line: Antagonist activity at rat recombinant GLuR1 expressed in Xenopus oocytes assessed as inhibition of glutamate-induced current by two-electrode voltage-clamp electrophysiology. The class given is functional, cell-based, Oocyte. In a few lines:
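Two-electrode voltage clamp at −40 mV on Xenopus oocytes expressing rat GluR1, perfused with 90 NaCl, 1.0 KCl, 0.5 BaCl2, 0.005 EDTA, 10 HEPES (mM), pH 7.4, 23°C; activated by 100 μM glutamate. From 20 mM DMSO stocks, 5-7 concentrations, ≥4 oocytes each. Hill fit to mean composite curves normalized to control, minimum usually fixed at 0. Response >75% at 100 μM reported as >300 μM.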
A general note: Two-electrode voltage clamp is typically applied to oocytes expressing channels or transporters.

Experiment [3] deals with Glutamate NMDA receptor; Grin1/Grin2a (Rattus norvegicus, UniProt P35439+Q00959). As to the kind of experiment: Antagonist activity at rat recombinant NR1-NR2A receptor expressed in Xenopus oocytes at holding potential of -40mV by two-electrode voltage-clamp electrophysiology. Type of experiment: functional, cell-based, Oocyte. Conditions: read-out: IC50. In a few lines:
as §2

The target in experiment [4] is Ionotropic glutamate receptor NMDA 1/2D (Rattus norvegicus, UniProt P35439+Q62645). As to the kind of experiment: Antagonist activity at rat recombinant NR1-NR2D receptor expressed in Xenopus oocytes at holding potential of -40mV by two-electrode voltage-clamp electrophysiology. The class given is functional, cell-based, Oocyte. In short, it runs like this: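 Oocytes expressing rat NR1-1a with NR2A, NR2B, NR2C or NR2D, clamped at −40 mV in Ba2+/HEPES recording solution pH 7.4, 23°C. Current evoked by 100 μM glutamate plus 30 μM glycine. Final DMSO 0.05-0.5%, 5-7 inhibitor concentrations, ≥4 oocytes each. IC50 from Hill fit of normalized mean composite data. Some NR2A oocytes given BAPTA-AM or K-BAPTA.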

The target of experiment [5] is Glutamate NMDA receptor; Grin1/Grin2c (Rattus norvegicus, UniProt P35439+Q00961). The experiment in a line: Antagonist activity at rat recombinant NR1-NR2C receptor expressed in Xenopus oocytes at holding potential of -40mV by two-electrode voltage-clamp electrophysiology. Type of experiment: functional, cell-based, Oocyte. In short, it runs like this: as §2
For experiment [6], the species on record is Rattus norvegicus. The experiment in a line: Selectivity ratio of IC50 for rat recombinant GLuR1 to IC50 for rat recombinant NR1-NR2D receptor. In a few lines: as §1

Glutamate NMDA receptor; Grin1/Grin2c, sequence (Q00961 whole entry, other chains not shown): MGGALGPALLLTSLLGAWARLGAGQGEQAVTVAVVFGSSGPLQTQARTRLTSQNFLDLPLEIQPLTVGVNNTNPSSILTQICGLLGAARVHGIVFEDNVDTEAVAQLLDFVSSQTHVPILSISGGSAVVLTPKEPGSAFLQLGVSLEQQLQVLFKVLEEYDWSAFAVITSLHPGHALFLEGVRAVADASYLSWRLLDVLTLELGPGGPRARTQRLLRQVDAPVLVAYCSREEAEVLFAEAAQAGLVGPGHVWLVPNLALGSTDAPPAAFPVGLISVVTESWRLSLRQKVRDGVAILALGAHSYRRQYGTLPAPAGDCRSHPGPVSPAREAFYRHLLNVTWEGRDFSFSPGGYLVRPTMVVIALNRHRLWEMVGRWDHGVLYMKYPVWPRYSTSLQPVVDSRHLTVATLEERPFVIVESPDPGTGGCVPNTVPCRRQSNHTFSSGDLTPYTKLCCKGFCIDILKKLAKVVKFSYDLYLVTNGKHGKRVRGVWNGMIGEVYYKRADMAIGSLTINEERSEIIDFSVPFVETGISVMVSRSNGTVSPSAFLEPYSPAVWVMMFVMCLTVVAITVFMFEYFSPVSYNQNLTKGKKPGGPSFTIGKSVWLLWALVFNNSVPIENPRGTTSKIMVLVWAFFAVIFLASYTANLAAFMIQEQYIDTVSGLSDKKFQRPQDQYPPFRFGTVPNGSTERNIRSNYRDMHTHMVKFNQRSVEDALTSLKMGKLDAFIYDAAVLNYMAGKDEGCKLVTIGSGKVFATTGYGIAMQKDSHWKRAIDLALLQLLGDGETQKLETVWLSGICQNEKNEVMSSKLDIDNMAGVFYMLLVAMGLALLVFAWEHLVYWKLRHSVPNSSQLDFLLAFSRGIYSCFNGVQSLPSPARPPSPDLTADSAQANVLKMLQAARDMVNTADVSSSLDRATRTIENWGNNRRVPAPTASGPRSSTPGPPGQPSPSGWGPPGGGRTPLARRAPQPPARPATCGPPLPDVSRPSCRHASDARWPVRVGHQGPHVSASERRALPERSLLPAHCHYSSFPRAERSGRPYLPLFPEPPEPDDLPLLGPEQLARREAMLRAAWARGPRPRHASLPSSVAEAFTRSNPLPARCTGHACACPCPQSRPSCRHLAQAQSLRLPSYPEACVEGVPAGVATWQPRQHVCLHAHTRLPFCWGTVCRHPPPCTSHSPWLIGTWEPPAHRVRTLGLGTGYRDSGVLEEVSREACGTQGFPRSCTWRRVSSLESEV
Ionotropic glutamate receptor NMDA 1/2D, sequence (Q62645 whole entry, other chains not shown): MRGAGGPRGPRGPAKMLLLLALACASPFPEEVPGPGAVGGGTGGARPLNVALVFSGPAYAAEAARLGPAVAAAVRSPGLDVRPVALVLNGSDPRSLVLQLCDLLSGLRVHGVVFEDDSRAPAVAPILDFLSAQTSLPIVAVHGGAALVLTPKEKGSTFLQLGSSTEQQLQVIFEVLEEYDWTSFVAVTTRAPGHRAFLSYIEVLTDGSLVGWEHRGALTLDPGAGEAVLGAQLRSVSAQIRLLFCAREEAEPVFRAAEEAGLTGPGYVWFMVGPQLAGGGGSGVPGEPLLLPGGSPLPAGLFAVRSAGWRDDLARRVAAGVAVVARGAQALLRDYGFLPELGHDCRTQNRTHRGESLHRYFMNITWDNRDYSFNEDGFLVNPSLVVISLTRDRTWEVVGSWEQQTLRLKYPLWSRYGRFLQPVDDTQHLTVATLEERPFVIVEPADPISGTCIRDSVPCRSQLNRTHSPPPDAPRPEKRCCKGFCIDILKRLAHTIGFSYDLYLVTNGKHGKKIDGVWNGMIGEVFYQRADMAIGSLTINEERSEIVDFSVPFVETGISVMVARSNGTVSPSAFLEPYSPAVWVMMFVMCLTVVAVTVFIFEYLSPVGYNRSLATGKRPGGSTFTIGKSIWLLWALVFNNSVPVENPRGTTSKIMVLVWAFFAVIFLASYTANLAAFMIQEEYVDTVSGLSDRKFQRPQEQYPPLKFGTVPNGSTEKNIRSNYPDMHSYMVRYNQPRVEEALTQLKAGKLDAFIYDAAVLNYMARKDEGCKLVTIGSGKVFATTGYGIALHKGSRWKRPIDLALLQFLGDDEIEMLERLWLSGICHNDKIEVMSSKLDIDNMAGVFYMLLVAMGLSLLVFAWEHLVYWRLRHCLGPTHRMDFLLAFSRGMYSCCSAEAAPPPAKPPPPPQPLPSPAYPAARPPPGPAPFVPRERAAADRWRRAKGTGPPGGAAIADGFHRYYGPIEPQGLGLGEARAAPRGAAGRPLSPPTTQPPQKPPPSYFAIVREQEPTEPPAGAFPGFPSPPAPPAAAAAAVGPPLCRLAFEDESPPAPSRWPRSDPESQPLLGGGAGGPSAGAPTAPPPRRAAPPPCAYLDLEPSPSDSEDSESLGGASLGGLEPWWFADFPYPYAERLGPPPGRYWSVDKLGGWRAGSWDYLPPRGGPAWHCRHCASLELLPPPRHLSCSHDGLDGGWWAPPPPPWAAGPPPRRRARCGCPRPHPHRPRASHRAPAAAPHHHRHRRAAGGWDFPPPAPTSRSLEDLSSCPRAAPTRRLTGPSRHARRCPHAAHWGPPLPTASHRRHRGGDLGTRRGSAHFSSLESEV
Glutamate receptor 1, sequence (P19490 whole entry, the tested form may be a part): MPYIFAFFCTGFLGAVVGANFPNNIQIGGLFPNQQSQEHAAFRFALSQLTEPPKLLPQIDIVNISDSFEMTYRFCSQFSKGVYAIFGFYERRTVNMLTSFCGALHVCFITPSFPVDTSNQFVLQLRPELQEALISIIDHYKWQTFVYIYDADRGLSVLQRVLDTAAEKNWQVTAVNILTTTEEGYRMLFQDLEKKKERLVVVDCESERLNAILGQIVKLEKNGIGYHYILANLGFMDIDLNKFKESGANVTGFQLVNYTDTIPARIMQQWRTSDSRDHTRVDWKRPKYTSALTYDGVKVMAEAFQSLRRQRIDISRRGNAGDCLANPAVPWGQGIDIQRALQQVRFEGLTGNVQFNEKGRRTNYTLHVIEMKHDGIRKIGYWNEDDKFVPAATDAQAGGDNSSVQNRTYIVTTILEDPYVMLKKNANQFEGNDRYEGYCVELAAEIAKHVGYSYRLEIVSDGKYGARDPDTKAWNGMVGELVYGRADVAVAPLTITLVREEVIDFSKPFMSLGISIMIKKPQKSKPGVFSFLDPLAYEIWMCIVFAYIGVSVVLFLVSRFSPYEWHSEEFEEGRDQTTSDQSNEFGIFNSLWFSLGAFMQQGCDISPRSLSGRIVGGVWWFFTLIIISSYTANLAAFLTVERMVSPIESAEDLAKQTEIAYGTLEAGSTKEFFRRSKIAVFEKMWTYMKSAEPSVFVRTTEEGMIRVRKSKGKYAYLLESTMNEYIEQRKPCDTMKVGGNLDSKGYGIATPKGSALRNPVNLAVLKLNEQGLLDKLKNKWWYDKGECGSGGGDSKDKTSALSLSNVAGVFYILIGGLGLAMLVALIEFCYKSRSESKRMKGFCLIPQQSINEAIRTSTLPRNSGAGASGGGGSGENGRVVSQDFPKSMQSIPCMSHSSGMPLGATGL
Glutamate NMDA receptor; Grin1/Grin2b, sequence (Q00960 whole entry, other chains not shown): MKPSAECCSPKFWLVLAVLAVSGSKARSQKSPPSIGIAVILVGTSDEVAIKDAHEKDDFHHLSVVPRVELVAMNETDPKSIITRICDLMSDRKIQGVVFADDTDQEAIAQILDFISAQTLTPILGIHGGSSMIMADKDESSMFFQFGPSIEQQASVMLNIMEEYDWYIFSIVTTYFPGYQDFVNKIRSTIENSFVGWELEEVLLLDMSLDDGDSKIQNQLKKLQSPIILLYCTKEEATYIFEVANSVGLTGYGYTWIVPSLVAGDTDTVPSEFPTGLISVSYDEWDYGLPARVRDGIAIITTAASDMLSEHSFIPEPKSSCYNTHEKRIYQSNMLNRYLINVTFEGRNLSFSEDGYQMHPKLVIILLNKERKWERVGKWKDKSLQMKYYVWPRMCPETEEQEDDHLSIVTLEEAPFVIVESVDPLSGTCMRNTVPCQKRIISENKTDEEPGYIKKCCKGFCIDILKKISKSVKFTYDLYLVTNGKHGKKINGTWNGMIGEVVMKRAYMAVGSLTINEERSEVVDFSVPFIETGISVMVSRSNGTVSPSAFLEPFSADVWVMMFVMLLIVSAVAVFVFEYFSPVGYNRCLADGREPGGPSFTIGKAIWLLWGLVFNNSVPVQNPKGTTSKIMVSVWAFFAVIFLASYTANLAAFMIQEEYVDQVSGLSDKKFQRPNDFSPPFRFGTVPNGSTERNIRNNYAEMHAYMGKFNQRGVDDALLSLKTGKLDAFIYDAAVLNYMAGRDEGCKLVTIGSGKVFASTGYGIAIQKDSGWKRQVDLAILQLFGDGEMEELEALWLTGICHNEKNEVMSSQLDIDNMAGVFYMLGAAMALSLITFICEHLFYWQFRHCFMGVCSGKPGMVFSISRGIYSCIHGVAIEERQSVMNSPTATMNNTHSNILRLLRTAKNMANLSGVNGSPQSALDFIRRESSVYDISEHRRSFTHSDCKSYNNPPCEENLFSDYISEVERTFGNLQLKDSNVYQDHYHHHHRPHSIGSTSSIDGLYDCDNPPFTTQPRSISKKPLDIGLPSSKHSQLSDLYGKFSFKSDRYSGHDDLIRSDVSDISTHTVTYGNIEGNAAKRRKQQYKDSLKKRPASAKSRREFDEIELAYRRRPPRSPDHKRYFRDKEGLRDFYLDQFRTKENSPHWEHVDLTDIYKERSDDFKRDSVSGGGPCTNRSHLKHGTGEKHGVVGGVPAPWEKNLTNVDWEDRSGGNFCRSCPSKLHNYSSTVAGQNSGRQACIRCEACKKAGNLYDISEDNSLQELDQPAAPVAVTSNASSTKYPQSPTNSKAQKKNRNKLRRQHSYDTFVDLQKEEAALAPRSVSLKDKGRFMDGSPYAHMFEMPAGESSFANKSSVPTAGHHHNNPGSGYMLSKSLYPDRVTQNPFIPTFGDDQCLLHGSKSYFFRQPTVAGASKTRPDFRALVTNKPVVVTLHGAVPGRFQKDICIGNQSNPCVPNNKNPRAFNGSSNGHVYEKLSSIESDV

Turning to `N#Cc1ccc(/C=C/c2nc3ccccc3c(=O)n2-c2ccc(C(=O)O)cc2)cc1`, the Ratio IC50 in the experiment listed under Rattus norvegicus [1] was 3. The IC50 (as a rule, the concentration at which inhibition is half-maximal) was 106 µM in experiment [2]; greater than 300 µM on Glutamate receptor 1; 94 µM in experiment [3]; 34 µM in experiment [4]; 28 µM in experiment [5].

With `COc1ccc2nc(/C=C/c3cccc([N+](=O)[O-])c3)n(-c3ccc(C(N)=O)cc3)c(=O)c2c1`, the Ratio IC50 in the experiment listed under Rattus norvegicus [6] worked out at 1. For the same compound, the IC50 is 82 µM in experiment [2]; greater than 300 µM at Glutamate receptor 1; greater than 300 µM in experiment [3]; greater than 300 µM in experiment [4]; 58 µM in experiment [5].

In the case of `O=C(O)c1ccc(-n2c(/C=C/c3ccc([N+](=O)[O-])cc3)nc3ccc(I)cc3c2=O)cc1`, the Ratio IC50 in the experiment listed under Rattus norvegicus [1] was greater than 150. The IC50 was greater than 300 µM in experiment [2]; greater than 300 µM on Glutamate receptor 1; greater than 300 µM in experiment [3]; 1 µM in experiment [4]; 2 µM in experiment [5].

Consider `Cc1cccc(/C=C/c2nc3ccccc3c(=O)n2-c2ccc(C(=O)O)cc2)c1`, for which, in the experiment filed under Rattus norvegicus [1], the Ratio IC50 amounted to 1. In addition, the IC50 in experiment [2] is 34 µM; on Glutamate receptor 1, greater than 300 µM; in experiment [3] it was 21 µM; in experiment [4], 18 µM.

Regarding `Cc1ccc(-n2c(/C=C/c3cccnc3)nc3ccc(I)cc3c2=O)cc1`, the Ratio IC50 in the experiment filed under Rattus norvegicus [6] came out at 1. In addition, the half-maximal inhibitory concentration (IC50) (in experiment [2]; on Glutamate receptor 1; in experiment [3]; in experiment [4]; in experiment [5]) was greater than 300 µM throughout.

Consider `O=C(O)c1ccc(-n2c(/C=C/c3cccc([N+](=O)[O-])c3)nc3cc4c(cc3c2=O)OCO4)cc1`, for which the Ratio IC50 in the experiment listed under Rattus norvegicus [1] was 3. The IC50 is 162 µM in experiment [2]; greater than 300 µM at Glutamate receptor 1; 112 µM in experiment [3]; 36 µM in experiment [4]; 40 µM in experiment [5].

In the case of `COc1ccc2nc(/C=C/c3ccc([N+](=O)[O-])cc3)n(-c3cccc(C(=O)O)c3)c(=O)c2c1`, the Ratio IC50 in the experiment listed under Rattus norvegicus [1] turned out to be 15. Also, the IC50 in experiment [2] is 238 µM; at Glutamate receptor 1 it was greater than 300 µM; in experiment [3] it was 238 µM; in experiment [4], 16 µM; in experiment [5], 21 µM.

For `O=c1c2ccccc2nc(/C=C/c2cccc([N+](=O)[O-])c2)n1-c1ccccc1`, in the experiment listed under Rattus norvegicus [6], the Ratio IC50 worked out at 1. Also, the concentration for half-maximal inhibition (IC50) (in experiment [2]; on Glutamate receptor 1; in experiment [3]; in experiment [4]; in experiment [5]) was greater than 300 µM in each case.

For the compound `O=C(O)c1ccc(-n2c(/C=C/c3ccc4ccccc4c3)nc3ccccc3c2=O)cc1`, the Ratio IC50 in the experiment filed under Rattus norvegicus [1] worked out at 4. Further, the IC50 was 31 µM in experiment [2]; greater than 300 µM at Glutamate receptor 1; 21 µM in experiment [3]; 6 µM in experiment [4]; 14 µM in experiment [5].

`COc1ccc2nc(/C=C/c3cccc([N+](=O)[O-])c3)n(-c3ccc(C#N)cc3)c(=O)c2c1`: in the experiment filed under Rattus norvegicus [6], the Ratio IC50 worked out at 1. For the same compound, the IC50 (in experiment [2]; on Glutamate receptor 1; in experiment [3]; in experiment [4]; in experiment [5]) was greater than 300 µM in each case.

Turning to `COc1ccc2nc(/C=C/c3ccc([N+](=O)[O-])cc3)n(-c3ccc(C(=O)O)cc3)c(=O)c2c1`, in the experiment listed under Rattus norvegicus [1], the Ratio IC50 amounted to 28. Besides, the concentration for half-maximal inhibition (IC50) in experiment [2] is 206 µM; on Glutamate receptor 1, greater than 300 µM; in experiment [3], 197 µM; in experiment [4] it was 7 µM; in experiment [5], 13 µM.

As to `Cc1ccc(/C=C/c2nc3ccccc3c(=O)n2-c2ccc(C(=O)O)cc2)cc1`, in the experiment listed under Rattus norvegicus [1], the Ratio IC50 stood at 2. Moreover, the concentration for half-maximal inhibition (IC50) in experiment [2] is 138 µM; on Glutamate receptor 1, greater than 300 µM; in experiment [3] it was 41 µM; in experiment [4], 17 µM.

`Cc1cccc(-n2c(/C=C/c3cccnc3)nc3ccc(I)cc3c2=O)c1`: the Ratio IC50 in the experiment listed under Rattus norvegicus [6] stood at 1. For the same compound, the 50% inhibitory concentration (IC50) in experiment [2] was greater than 300 µM; at Glutamate receptor 1 it was greater than 300 µM; in experiment [3], greater than 300 µM; in experiment [4], greater than 300 µM; in experiment [5] it was 241 µM.
